Experimental findings from ChEMBL document CHEMBL1145864, “Synthesis and structure-activity relationship of a new series of COX-2 selective inhibitors: 1,5-diarylimidazoles” (J Med Chem, 2003) are described below.

Data set [1] is described as follows: Half life of compound was determined at 1 mg/kg intravenous administration in rat. The data set is classed as ADME, organism-based. The arrangement: dose 1 mg/kg, route intravenous. The conditions noted are these: in vivo.
For data set [2], the target named is Prostaglandin G/H synthase 1 (Homo sapiens, UniProt P23219). The class given is cell-based, U-937.
In data set [3] the test system is Rattus norvegicus. Briefly: In vivo inhibition of contralateral paw swelling after oral treatment for 28 days (1 mg/kg od) was determined by adjuvabt arthritis in rat. The data set is classed as functional. The method, boiled down:
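Lewis rats (140–170 g, 7 weeks) received 0.5 mg Mycobacterium butyricum in light mineral oil intradermally into the right hind foot pad; controls received incomplete adjuvant. Groups of 10 were dosed orally at 1 mg/kg daily for 28 days, starting on the day of injection. Left hind paw volume was measured plethysmographically at the end and expressed as % inhibition versus controls.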

The subject of data set [4] is Rattus norvegicus. Put plainly: In vivo analgesic activity of compound was determined by inflammatory hyperalgesia model at 3 mg/kg perorally in rat. The data set is classed as functional. The note with it: route oral. The method, boiled down: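 Male Sprague–Dawley rats received 1% carrageenan suspension (0.1 mL) into the right hind foot pad. Three hours later, compound (suspended in 1% Tween-80) was given by gavage. After 30 min, a heat stimulus was applied under the inflamed paw and withdrawal latency (s) recorded. The % inhibition of the stimulus-induced latency decrease was calculated relative to the untreated left paw.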

Data set [5] concerns Rattus norvegicus. Briefly: In vivo anti-inflammatory activity by air pouch model at 1 mg/kg perorally in rat. The data set is classed as functional. The note with it: route oral. The method, boiled down:
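Rat air pouch: sterile air (20 mL) was injected subcutaneously, with 10 mL refills every 2 days. On day 7, 2 mL of 1% lambda-carrageenan in saline was injected into the pouch. Compound was given orally (suspension in 1% CMC/Tween-80, 10 mL/kg) 0.5 h before carrageenan. At 6 h, exudate was collected and centrifuged, and supernatant PGE2 was measured by ELISA.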

In data set [6] the test system is Rattus norvegicus. Put plainly: In vivo anti-inflammatory activity determined by rat carrageenan paw edema method at 10 mg/kg perorally. The data set is classed as functional. The note with it: route oral.
Data set [7] concerns the target T1, Prostaglandin G/H synthase 2 (Homo sapiens) (UniProt P35354).
T1 sequence (whole entry): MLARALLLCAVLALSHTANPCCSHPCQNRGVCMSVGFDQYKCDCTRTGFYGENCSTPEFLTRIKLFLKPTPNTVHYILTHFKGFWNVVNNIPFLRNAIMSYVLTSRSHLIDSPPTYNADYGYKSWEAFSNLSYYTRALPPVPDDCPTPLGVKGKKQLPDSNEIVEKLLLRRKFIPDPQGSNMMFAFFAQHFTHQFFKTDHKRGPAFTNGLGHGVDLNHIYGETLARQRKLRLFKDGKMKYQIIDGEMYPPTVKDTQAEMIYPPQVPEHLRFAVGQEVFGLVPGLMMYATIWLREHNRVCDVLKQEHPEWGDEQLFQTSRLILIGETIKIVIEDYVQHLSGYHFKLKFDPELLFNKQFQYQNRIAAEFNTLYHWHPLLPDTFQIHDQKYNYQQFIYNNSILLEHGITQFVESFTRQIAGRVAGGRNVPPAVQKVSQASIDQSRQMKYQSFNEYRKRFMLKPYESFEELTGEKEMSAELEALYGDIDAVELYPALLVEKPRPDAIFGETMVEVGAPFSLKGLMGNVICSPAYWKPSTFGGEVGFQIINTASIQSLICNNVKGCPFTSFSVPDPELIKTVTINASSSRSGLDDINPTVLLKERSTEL
The note with it: Blood; at 10 µM.

For data set [8], the target named is T1, Prostaglandin G/H synthase 2 (Homo sapiens). The conditions noted are these: Blood; at 1 µM.
Data set [9] has as its system Rattus norvegicus. Briefly: Percentage of [51Cr]- secreted in feces was determined by fecal drug-induced bleeding method in rat at 100 mg/kg, bid for 4 days.
Data set [10] addresses T1, Prostaglandin G/H synthase 2 (Homo sapiens). Briefly: In vitro inhibition of Prostaglandin G/H synthase 2 (COX-2)in human whole blood at 1 uM was determined.
For data set [11], the system named is Rattus norvegicus. Briefly: In vivo anti-inflammatory activity of compound was determined by rat carrageenan paw edema at 10 mg/kg perorally. The note with it: po. Background: Carrageenan injected into the paw causes an acute inflammation.

Sequence of Prostaglandin G/H synthase 1 (P23219 whole entry): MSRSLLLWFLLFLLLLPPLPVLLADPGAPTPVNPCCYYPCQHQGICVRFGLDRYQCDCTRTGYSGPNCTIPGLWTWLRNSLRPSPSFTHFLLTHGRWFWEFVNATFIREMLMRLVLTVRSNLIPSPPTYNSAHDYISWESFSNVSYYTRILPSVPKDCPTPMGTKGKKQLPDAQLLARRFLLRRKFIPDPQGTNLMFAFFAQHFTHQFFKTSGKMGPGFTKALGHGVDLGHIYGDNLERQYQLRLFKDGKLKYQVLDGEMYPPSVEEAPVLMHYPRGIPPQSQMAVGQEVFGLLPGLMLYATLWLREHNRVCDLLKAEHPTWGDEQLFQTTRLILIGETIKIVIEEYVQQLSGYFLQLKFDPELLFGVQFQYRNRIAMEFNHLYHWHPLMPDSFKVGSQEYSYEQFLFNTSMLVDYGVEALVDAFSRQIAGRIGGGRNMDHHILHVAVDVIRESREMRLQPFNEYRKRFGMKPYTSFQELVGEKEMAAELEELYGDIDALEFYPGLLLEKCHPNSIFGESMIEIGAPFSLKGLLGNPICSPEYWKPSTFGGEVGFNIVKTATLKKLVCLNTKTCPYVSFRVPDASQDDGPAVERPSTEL

On to `COc1ccc(-c2c(Cl)ncn2-c2ccc(S(C)(=O)=O)cc2)cc1F`, for which, in [1], the half-life is 2.2 h. In data set [2], this compound gave an IC50 of over 10 µM. In the data set with Rattus norvegicus [3], this compound displayed an Inhibition of 86%. Further, at 3 mg/kg the inhibition in vivo in the data set on Rattus norvegicus [4] was 80%. The compound also came in with an inhibition in vivo at 1 mg/kg in the data set on Rattus norvegicus [5] of 89.5%. This compound had an inhibition in vivo at 10 mg/kg in the data set on Rattus norvegicus [6] of 24.2%. Further, the inhibition in data set [7] stood at 100%; in data set [8], 79%. Besides, the Cr secretion in the data set with Rattus norvegicus [9] was 0.4%.
Take `CS(=O)(=O)c1ccc(-c2cnc(C#N)n2-c2ccc(F)cc2)cc1`: the inhibition in data set [10] was found to be 74%; in data set [7], 100%. The same compound displayed an IC50 in [2] of over 10 µM. The inhibition in vivo at 1 mg/kg in the data set on Rattus norvegicus [5] turned out to be 79%. This compound also came in with an inhibition in vivo at 10 mg/kg in the data set on Rattus norvegicus [6] of 28.5%.
In turn, `CS(=O)(=O)c1ccc(-n2cnc(Cl)c2-c2ccc(F)cc2)cc1` gave a half-life in [1] of 21 h. In [2], this compound displayed a half-maximal inhibitory concentration (IC50) of over 10 µM. For the same compound, in the data set with Rattus norvegicus [5], testing at 1 mg/kg gave an inhibition in vivo of 98.1%. For the same compound, the inhibition is 100% in data set [7] and 89% in data set [8]. This compound also showed an inhibition in vivo at 10 mg/kg with Rattus norvegicus [11] of 41.2%.
`COc1ccc(-c2c(Cl)ncn2-c2ccc(S(N)(=O)=O)cc2)cc1F` [CIMICOXIB] had a half-life in [1] of 2.9 h. This compound yielded an IC50 in [2] of 3.3 µM. This compound yielded an Inhibition in the data set on Rattus norvegicus [3] of 93%. In the data set on Rattus norvegicus [4], testing at 3 mg/kg gave an inhibition in vivo of 83.4%. In the data set on Rattus norvegicus [5], this compound yielded an inhibition in vivo at 1 mg/kg of 98.2%. In the data set with Rattus norvegicus [6], the inhibition in vivo at 10 mg/kg came to 31%. Further, the inhibition in data set [7] and in data set [8] was 100% throughout. In the data set on Rattus norvegicus [9], this compound gave a Cr secretion of 0.9%.

For orientation: half-life means how long it takes for the measured level to halve. A high value points to slow decline. A word on the IC50: it is the midpoint of a concentration-inhibition curve. Higher therefore signals weaker potency. One may read the Inhibition as the relative decrease from the control value, in per cent. Read a high Inhibition as a response far below the control. The inhibition in vivo is how much of the control response was suppressed. Low readings indicate a response near the control, high ones a response far below the control. In general, inhibition refers to the change of the read-out against control, counted positive when it falls. Lower therefore signals little suppression.
